Results taken from ChEMBL document CHEMBL1126064, “Enzymatic synthesis and comparative biological evaluation of a phosphonate analogue of the lipid A precursor” (1992).

Tests used:
[1] = biological target: T1, Ornithine decarboxylase (Mus musculus) (UniProt P00860); experiment: Compound was evaluated for the stimulation of Ornithine decarboxylase (ODC) activity in murine macrophagelike cell line RAW264 as a parameter for macrophage stimulation, and the pyrogenicity test in rabbits at a concentration of 0.5 ug/ml
T1 sequence (whole entry): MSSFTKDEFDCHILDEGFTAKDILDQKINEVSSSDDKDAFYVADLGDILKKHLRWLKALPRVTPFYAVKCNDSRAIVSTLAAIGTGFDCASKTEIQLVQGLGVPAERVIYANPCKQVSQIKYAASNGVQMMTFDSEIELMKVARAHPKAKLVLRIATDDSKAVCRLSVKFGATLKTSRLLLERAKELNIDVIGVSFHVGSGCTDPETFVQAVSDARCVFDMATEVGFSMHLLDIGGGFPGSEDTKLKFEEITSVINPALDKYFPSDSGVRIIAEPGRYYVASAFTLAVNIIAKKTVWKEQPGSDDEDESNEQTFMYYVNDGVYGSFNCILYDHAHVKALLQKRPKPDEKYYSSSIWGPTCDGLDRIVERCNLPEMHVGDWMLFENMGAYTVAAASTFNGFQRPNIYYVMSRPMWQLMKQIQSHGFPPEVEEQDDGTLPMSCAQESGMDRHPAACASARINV
Summary of the method: (§1)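 RAW-264 cells at 5.5 × 10^5 cells/mL in serum-free DMEM-H21 with 15 mM HEPES and 1 mM pyruvate, held overnight at 37 °C/5% CO2. Murine γ-IFN (2000 units/mL) and test material in pyrogen-free water then added for 4 h. Cells were lysed by sonication, and ODC in the supernatant was assayed with [3H]-L-ornithine plus 1 mM L-ornithine stock, 60 min at 37 °C. LPS 5 ng/mL served as internal standard.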

Oryctolagus cuniculus [2] = experiment: Increase in temperature of three rabbits treatment with the compound at a dose of 1 ug/kg.; format: functional
[3] = biological target: T1, Ornithine decarboxylase (Mus musculus); experiment: Compound was evaluated for the stimulation of Ornithine decarboxylase (ODC) activity in murine macrophagelike cell line RAW264 as a parameter for macrophage stimulation, and the pyrogenicity test in rabbits at a concentration of 0.02 ug/ml; summary of the method: as §1
[4] = biological target: T1, Ornithine decarboxylase (Mus musculus); experiment: Compound was evaluated for the stimulation of Ornithine decarboxylase (ODC) activity in murine macrophagelike cell line RAW264 as a parameter for macrophage stimulation, and the pyrogenicity test in rabbits at a concentration of 0.1 ug/ml; summary of the method: as §1
Oryctolagus cuniculus [5] = experiment: Increase in temperature of three rabbits treatment with the compound at a dose of 50 ug/kg.; format: functional
[6] = biological target: T1, Ornithine decarboxylase (Mus musculus); experiment: Compound was evaluated for the stimulation of Ornithine decarboxylase (ODC) activity in murine macrophagelike cell line RAW264 as a parameter for macrophage stimulation, and the pyrogenicity test in rabbits at a concentration of 2 ug/ml; summary of the method: as §1
[7] = Endotoxic activity determined by limulus amoebocyte lysate (LAL) assay
[8] = biological target: T1, Ornithine decarboxylase (Mus musculus); experiment: Compound was evaluated for the stimulation of Ornithine decarboxylase (ODC) activity in murine macrophagelike cell line RAW264 as a parameter for macrophage stimulation, and the pyrogenicity test in rabbits at a concentration of 10 ug/ml; summary of the method: as §1

Compound	Stimulation [1]	increase in temperature (Oryctolagus cuniculus [2])	Stimulation [3]	Stimulation [4]	increase in temperature (Oryctolagus cuniculus [5])	Stimulation [6]	EU [7]	Stimulation [8]
CCCCCCCCCCCC(O)CC(=O)N[C@@H]1C(OCC2OC(OP(=O)(O)O)[C@@H](NC(=O)CC(O)CCCCCCCCCCC)C(OC(=O)CC(O)CCCCCCCCCCC)[C@@H]2O)OC(CO)[C@@H](O)C1OC(=O)CC(O)CCCCCCCCCCC (stereo partly specified)	60%	2.1	2%	30%	5.95	98%	80000 g⁻¹	97%
CCCCCCCCCCCC(O)CC(=O)N[C@@H]1C(OCC2OC(P(=O)(O)O)[C@@H](NC(=O)CC(O)CCCCCCCCCCC)C(OC(=O)CC(O)CCCCCCCCCCC)[C@@H]2O)OC(CO)[C@@H](O)C1OC(=O)CC(O)CCCCCCCCCCC (stereo partly specified) [PHOSPHONATE ANALOGUE OF LIPID A]	70%	2.1	5%	20%	6.6	75%	30000 g⁻¹	84%
